Measured values of several laboratories.
Each line is one published result; the experiments were not run side by side.
Target: Bone morphogenetic protein receptor type-2 (BMPR2, Homo sapiens, UniProt Q13873)
One construct used (Q13873 27-1038): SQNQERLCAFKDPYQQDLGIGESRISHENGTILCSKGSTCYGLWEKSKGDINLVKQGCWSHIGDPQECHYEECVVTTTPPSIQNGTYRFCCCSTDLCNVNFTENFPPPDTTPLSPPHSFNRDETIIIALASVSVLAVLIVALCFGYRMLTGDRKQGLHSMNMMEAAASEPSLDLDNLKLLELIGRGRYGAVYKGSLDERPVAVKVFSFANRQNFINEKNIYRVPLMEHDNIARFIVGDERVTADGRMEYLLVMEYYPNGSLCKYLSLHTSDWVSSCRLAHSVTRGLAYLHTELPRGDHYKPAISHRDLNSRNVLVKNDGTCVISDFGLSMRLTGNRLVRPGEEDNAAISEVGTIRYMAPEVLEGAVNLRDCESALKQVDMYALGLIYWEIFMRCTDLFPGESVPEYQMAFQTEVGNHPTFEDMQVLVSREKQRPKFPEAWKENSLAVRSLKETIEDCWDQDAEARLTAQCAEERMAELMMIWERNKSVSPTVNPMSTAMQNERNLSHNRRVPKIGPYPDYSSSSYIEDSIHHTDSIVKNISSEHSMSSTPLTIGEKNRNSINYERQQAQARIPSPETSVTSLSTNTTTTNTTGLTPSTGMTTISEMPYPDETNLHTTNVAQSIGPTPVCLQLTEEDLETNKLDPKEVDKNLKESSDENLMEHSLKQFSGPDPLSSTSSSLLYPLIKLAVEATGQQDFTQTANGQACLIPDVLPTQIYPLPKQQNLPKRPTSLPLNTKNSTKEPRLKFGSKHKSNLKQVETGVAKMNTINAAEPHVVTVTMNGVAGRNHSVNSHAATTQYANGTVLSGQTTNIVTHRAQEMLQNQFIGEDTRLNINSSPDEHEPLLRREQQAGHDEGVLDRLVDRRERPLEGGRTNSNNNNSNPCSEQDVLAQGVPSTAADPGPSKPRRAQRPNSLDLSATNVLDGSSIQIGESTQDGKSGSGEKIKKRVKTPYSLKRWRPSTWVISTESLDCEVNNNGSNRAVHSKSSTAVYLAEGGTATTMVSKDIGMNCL

`C[C@H]1CCN(c2nccc(-c3cnn4ncccc34)n2)C1` has a remaining binding of 97% (binding; 1 µM).
The remaining binding of `N#Cc1ccccc1CSc1nnc2c(n1)[nH]c1ccccc12` is reported as 90% (binding, competition with immobilised ligand; 10 µM).
`CSc1cccnc1N1CCN(Cc2nc3ccccc3[nH]2)CC1` gave a remaining binding of 80% (cell-free assay, competition with immobilised ligand; 1 µM).
`CN(C)c1nccc(-c2cnn3ncccc23)n1` gave a remaining binding of 99% (binding; 1 µM).
With `O=C(NCC1CCOCC1)c1n[nH]cc1NC(=O)c1c(F)cccc1F` the remaining binding was 86% (binding, competition with immobilised ligand; 1 µM).
The remaining binding of `CN(CCCC(F)(F)F)c1nccc(-c2cnn3ncccc23)n1` is reported as 97% (binding; 1 µM).
With `O=C(NCc1ncc(C(F)(F)F)cc1Cl)c1ccc2c(c1)C1(CCS(=O)(=O)CC1)[C@H](C1CC1)N2S(=O)(=O)c1ccc(F)cc1` the remaining binding was 80% (cell-free assay, competition with immobilised ligand; 1 µM).
With `COc1ncc2cc3ccccc3nc2c1C#N` the remaining binding was 100% (cell-free assay, competition with immobilised ligand; 5 µM).
`O=C(NCCCN1CCOCC1)c1ccc(Nc2ncc(Cl)c(-c3ccc(Cl)s3)n2)cc1` has a remaining binding of 55% (binding, competition with immobilised ligand; 1 µM).
`CC(C)(C)c1ccc(-c2nc(CBr)nn2-c2cccc(O)c2)cc1` has a remaining binding of 81% (cell-free assay, competition with immobilised ligand; 10 µM).
`CC(=O)N1CCC(c2ccc(C(=O)NC3=NCCN3)cc2C(F)(F)F)CC1` gave a remaining binding of 100% (cell-free assay, competition with immobilised ligand; 1 µM).
With `O=C(c1ccc(Nc2nccc(-c3cc4ccccc4s3)n2)cc1)N1CCC(N2CCCC2)CC1` the remaining binding was 67% (binding, competition with immobilised ligand; 1 µM).
The remaining binding of `CNC(=O)[C@@H]1CC[C@@H](n2c(-c3ccc4cnccc4c3)nc3ccc(C(=O)NCc4cccc(C(N)=O)c4)cc32)C1` is reported as 0.25% (binding, competition with immobilised ligand; 1 µM).
With `COc1cccc(CNC(=O)c2nc3scc(COCc4ccc(C(=O)O)cc4)c3c(=O)[nH]2)c1` the remaining binding was 71.8% (cell-free assay, competition with immobilised ligand; 1 µM).
The remaining binding of `O=C(c1ccc(Nc2ncc(Cl)c(-c3ccc(Cl)s3)n2)cc1)N1CCC(N2CCCC2)CC1` is reported as 28% (binding, competition with immobilised ligand; 1 µM).
`COc1ccnn2ncc(-c3ccnc(N(C)C)n3)c12` has a remaining binding of 65% (binding; 1 µM).
With `CS(=O)(=O)c1cc(C2(NC(=O)c3cncc4c3cnn4-c3ccc(F)cc3)CC2)ccn1` the remaining binding was 99% (cell-free assay, competition with immobilised ligand; 1 µM).
With `CN(c1nccc(-c2cnn3ncccc23)n1)C1CC1` the remaining binding was 100% (binding; 1 µM).
For `FC(F)(F)Oc1cccc(-c2cnc3ccc(-c4ccncc4)nn23)c1`, the remaining binding was 56% (cell-free assay, competition with immobilised ligand; 5 µM).
With `c1cnn2ncc(-c3ccnc(N4CCC45COC5)n3)c2c1` the remaining binding was 68% (binding; 1 µM).
For `Cc1c(NC(=O)c2cc(C(N)=O)nc3cc(F)ccc23)c(C(F)(F)F)nn1Cc1ccc(C(C)(C)C)cc1`, the remaining binding was 100% (cell-free assay, competition with immobilised ligand; 1 µM).
For `C[C@@H]1CN(c2ccc3ncc(-c4ccc5[nH]nc(C6CC6)c5c4)n3n2)C[C@H](C)O1`, the remaining binding was 56% (binding, competition with immobilised ligand; 0.5 µM).
`N[C@H]1CCN(c2nccc(-c3cnn4ncccc34)n2)C1` has a remaining binding of 100% (binding; 1 µM).
`CCCCN(CCCC)C(=O)CN1C[C@@H](c2cc(OC)c3c(c2)OCO3)[C@H](C(=O)O)[C@H]1CC(C)(C)CCC` has a remaining binding of 86.7% (cell-free assay, competition with immobilised ligand; 1 µM).
